Calls of active or inactive are those of the source. The calls are words filed in the database; no cut-off is given here.
What was measured:
[1] = target: T1, Bifunctional epoxide hydrolase 2 (Homo sapiens, UniProt P34913); assay: Inhibition of human soluble epoxide hydrolase
T1 sequence (P34913 whole entry): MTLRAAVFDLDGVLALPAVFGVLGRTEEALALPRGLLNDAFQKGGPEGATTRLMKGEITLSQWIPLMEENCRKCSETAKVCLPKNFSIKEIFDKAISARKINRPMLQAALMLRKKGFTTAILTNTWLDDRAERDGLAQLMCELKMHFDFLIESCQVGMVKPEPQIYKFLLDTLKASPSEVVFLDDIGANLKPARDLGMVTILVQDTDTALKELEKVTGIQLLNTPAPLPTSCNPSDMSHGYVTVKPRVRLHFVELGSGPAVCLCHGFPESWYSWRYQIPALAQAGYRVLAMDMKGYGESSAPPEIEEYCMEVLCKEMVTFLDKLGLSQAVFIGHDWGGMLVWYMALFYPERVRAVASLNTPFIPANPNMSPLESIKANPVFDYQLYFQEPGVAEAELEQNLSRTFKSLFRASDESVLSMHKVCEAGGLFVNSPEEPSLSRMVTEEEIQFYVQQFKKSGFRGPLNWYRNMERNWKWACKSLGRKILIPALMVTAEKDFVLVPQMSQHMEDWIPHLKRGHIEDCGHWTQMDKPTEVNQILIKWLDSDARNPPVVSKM

[2] = target: T2, Bifunctional epoxide hydrolase 2 (Rattus norvegicus, UniProt P80299); assay: Inhibition of rat soluble epoxide hydrolase
T2 sequence (P80299 whole entry): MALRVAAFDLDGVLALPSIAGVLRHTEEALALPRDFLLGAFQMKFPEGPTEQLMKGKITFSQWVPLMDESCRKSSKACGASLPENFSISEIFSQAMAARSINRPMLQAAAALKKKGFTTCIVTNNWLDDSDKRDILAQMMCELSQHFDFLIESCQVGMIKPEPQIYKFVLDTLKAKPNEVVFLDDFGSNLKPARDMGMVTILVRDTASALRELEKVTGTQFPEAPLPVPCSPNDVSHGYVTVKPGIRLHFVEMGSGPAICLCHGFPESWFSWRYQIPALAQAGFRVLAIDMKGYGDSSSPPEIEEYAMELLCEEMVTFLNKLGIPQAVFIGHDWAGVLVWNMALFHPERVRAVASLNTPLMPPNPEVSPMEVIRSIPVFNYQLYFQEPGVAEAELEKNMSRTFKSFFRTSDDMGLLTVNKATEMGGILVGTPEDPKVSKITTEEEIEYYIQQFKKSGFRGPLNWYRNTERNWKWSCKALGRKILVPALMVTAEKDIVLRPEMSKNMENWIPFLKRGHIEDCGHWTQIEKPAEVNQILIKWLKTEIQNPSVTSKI

[3] = target: T3, Epoxide hydrolase 1 (Homo sapiens, UniProt P07099); assay: Inhibition of human microsomal epoxide hydrolase
T3 sequence (P07099 whole entry): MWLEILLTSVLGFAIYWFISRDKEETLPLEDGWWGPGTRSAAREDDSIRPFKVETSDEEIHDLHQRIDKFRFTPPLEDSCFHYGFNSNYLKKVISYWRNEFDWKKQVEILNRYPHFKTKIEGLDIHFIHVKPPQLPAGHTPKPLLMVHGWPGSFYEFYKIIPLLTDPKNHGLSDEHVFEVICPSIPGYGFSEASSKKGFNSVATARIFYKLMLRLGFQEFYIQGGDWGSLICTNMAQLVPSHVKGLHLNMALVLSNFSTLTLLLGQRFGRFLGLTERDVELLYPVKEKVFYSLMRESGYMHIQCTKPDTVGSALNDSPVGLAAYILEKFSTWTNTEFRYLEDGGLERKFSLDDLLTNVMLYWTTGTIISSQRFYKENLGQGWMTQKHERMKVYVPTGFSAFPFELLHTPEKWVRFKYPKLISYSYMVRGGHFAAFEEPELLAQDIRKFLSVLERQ
Procedure, shortened: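 Human mEH used as the counterscreen enzyme. Values come from one or two experiments, each in triplicate, with repeats within 20%.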

[4] = target: Cytochrome P450 2C9 (Homo sapiens, UniProt P11712); assay: Inhibition of CYP2C9; type: ADME
Chain of Cytochrome P450 2C9 (P11712 whole entry): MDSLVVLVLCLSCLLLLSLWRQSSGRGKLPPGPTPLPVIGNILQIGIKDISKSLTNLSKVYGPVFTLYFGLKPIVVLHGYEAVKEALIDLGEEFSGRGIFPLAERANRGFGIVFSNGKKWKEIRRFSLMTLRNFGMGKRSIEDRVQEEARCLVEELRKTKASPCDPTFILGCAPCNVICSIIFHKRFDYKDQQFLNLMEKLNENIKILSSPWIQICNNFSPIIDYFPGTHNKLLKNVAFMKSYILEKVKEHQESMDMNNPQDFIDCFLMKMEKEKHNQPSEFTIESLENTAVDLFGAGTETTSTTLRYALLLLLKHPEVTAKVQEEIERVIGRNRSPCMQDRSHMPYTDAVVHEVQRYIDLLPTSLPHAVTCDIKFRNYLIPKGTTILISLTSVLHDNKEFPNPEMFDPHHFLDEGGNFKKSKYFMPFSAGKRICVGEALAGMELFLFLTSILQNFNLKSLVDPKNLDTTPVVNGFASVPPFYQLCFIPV

[5] = target: CYP2D6 (Homo sapiens, UniProt P10635); assay: (§1) Inhibition of CYP2D6; type: ADME
Chain of CYP2D6 (P10635 whole entry): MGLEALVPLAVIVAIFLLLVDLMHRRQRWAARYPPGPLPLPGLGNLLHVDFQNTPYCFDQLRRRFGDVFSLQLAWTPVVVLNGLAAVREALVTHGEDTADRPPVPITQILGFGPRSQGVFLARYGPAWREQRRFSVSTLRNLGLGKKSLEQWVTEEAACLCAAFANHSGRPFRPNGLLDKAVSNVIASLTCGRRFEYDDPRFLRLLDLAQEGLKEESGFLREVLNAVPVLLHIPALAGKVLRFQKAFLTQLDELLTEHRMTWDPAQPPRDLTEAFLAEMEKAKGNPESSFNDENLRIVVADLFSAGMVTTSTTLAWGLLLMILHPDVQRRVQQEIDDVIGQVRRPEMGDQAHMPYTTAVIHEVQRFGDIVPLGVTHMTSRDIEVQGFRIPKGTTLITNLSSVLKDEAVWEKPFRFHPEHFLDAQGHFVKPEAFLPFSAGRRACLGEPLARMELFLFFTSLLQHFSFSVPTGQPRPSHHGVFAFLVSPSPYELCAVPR

[6] = target: Cytochrome P450 3A4 (Homo sapiens, UniProt P08684); assay: Inhibition of CYP3A4; type: ADME
Chain of Cytochrome P450 3A4 (P08684 whole entry): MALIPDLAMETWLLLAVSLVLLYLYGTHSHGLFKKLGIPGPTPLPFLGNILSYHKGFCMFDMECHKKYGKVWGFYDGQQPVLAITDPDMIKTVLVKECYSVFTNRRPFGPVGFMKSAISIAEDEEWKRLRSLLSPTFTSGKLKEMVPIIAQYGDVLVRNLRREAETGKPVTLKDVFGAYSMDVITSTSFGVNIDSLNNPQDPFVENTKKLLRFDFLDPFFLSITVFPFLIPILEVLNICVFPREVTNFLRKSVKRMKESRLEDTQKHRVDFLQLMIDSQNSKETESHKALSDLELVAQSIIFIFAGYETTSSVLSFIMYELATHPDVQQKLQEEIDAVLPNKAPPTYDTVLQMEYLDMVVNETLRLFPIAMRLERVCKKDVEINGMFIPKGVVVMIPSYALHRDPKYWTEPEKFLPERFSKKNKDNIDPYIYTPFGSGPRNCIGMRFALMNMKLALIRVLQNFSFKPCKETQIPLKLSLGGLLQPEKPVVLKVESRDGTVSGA

[7] = Inhibition of potassium channel IKr
[8] = target: L-type calcium channel; assay: Inhibition of calcium channel diltiazem binding site
[9] = target: T1, Bifunctional epoxide hydrolase 2; assay: Inhibition of human soluble epoxide hydrolase in HEK293 cells assessed as DHET production; type: cell-based
Procedure, shortened: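 Whole-cell 14,15-DHET production assay in HEK293 cells, run with or without 10% human serum. Values come from one or two experiments, each in triplicate, with repeats within 20%.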

[10] = target: Cytochrome P450 2D6 (Homo sapiens, UniProt P10635); assay: as §1; type: ADME
Chain of Cytochrome P450 2D6 (P10635 whole entry): as the sequence (P10635 whole entry) above

[11] = target: Sodium channel protein type 5 subunit alpha (Homo sapiens, UniProt Q14524); assay: Inhibition of Nav1.5 channel
Chain of Sodium channel protein type 5 subunit alpha (Q14524 whole entry): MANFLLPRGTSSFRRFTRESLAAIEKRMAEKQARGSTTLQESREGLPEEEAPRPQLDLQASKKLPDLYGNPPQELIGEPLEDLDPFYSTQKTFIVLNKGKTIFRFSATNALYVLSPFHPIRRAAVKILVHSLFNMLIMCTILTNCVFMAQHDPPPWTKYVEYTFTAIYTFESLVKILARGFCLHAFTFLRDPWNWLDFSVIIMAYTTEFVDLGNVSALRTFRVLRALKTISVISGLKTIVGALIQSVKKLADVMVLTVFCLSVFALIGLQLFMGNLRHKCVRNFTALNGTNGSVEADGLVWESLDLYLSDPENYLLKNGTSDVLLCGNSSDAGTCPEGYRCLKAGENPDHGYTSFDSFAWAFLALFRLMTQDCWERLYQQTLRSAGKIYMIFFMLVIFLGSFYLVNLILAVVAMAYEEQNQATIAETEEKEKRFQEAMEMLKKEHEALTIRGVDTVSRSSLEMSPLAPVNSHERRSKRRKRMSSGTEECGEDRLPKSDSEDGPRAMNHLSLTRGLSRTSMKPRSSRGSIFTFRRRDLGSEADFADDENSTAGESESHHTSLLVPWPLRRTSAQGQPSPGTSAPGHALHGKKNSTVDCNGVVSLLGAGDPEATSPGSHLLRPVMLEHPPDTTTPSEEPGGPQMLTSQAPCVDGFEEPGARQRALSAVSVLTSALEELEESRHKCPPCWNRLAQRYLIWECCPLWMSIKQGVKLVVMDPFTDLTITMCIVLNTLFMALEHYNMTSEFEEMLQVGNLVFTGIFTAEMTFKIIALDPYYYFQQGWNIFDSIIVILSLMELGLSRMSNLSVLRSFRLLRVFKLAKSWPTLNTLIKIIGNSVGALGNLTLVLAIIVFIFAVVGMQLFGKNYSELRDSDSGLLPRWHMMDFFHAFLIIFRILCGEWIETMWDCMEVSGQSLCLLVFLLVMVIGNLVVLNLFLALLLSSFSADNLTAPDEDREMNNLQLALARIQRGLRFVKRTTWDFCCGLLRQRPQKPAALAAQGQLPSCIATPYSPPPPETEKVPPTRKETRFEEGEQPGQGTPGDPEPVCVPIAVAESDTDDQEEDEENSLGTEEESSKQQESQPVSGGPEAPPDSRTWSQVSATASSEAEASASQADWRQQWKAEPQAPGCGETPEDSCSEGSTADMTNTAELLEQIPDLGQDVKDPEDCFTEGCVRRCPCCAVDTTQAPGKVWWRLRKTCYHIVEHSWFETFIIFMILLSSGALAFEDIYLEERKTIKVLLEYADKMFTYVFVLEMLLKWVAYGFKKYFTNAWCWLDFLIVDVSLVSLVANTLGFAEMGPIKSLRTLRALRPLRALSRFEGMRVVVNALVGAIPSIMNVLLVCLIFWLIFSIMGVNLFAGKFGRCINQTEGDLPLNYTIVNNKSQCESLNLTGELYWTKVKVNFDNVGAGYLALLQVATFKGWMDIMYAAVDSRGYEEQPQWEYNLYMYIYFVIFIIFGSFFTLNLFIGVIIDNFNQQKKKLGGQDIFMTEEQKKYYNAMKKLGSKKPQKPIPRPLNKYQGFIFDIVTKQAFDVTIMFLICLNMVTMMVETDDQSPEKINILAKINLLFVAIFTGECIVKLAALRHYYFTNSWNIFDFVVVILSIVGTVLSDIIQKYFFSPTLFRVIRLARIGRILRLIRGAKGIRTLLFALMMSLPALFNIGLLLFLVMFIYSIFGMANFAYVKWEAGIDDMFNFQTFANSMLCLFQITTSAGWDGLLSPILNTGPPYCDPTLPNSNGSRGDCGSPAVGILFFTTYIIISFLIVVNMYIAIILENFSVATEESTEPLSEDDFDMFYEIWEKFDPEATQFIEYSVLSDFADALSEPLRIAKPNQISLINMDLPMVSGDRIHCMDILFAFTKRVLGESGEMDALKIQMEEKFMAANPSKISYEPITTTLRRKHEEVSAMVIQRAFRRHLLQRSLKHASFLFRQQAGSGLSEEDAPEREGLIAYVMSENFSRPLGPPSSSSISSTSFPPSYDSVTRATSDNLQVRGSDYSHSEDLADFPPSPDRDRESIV

[12] = target: T4, Cytochrome P450 2C8 (Homo sapiens, UniProt P10632); assay: Inhibition of CYP2C8; type: ADME
T4 sequence (P10632 whole entry): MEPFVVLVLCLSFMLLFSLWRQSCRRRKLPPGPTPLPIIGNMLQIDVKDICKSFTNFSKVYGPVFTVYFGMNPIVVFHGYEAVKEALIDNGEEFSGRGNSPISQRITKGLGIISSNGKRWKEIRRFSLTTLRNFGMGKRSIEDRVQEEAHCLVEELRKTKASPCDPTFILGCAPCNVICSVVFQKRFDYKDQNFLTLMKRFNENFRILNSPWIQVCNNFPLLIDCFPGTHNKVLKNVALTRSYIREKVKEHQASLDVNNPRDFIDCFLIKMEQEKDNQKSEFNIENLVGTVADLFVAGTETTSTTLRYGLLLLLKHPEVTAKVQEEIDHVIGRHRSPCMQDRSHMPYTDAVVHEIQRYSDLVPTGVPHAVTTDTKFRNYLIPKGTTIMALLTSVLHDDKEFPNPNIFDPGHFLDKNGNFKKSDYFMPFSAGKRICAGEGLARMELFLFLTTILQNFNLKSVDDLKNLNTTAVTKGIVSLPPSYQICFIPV

[13] = Bioavailability in rat at 1 mg/kg, iv and 2 mg/kg, po; type: ADME, organism-based; details: in vivo
Procedure, shortened: (§2)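 Rats dosed IV at 1 mg/kg (n = 2) and PO at 2 mg/kg (n = 3). Blood drug levels measured by LC/MS/MS after protein precipitation with acetonitrile.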

[14] = Clearance in rat at 1 mg/kg, iv and 2 mg/kg, po; type: ADME, organism-based; details: in vivo; procedure, shortened: as §2
[15] = Volume of distribution at steady state in rat at 1 mg/kg, iv and 2 mg/kg, po; type: ADME, organism-based; details: in vivo, read-out: Vdss; procedure, shortened: as §2
[16] = Half life in rat at 1 mg/kg, iv and 2 mg/kg, po; type: ADME, organism-based; details: in vivo; procedure, shortened: as §2
[17] = system: Rattus norvegicus; assay: Antihypertensive activity in spontaneously hypertensive rat assessed as change in systolic blood pressure at 50 mg/kg, po up to 8 hrs by telemetry method; type: functional, organism-based; set-up: dose 50 mg/kg; details: Artery
Procedure, shortened: (§3)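 Spontaneously hypertensive rats dosed orally at 50 mpk. Systolic and diastolic blood pressure, heart rate and pulse pressure recorded by telemetry over 8 h post dose.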

[18] = system: Rattus norvegicus; assay: Antihypertensive activity in spontaneously hypertensive rat assessed as change in diastolic blood pressure at 50 mg/kg, po up to 8 hrs by telemetry method; type: functional, organism-based; set-up: dose 50 mg/kg; details: Artery; procedure, shortened: as §3

IC50 [1] | IC50 [2] | IC50 [3] | IC50 [4] | IC50 [5] | IC50 [6] | IC50 [8] | IC50 [9] | IC50 [10] | IC50 [12] | bioavailability [13] | clearance [14] | Vd [15] | half-life [16] | SMILES | IC50 [7] | IC50 [11] | Activity [17] | Activity [18]
0.001 µM | 0.005 µM | 54 µM | > 10 µM | < 10 µM | < 10 µM | 2 µM |  |  |  |  |  |  |  | CC1(c2ccccc2)CCCN(C(=O)NCCc2ccc(Cl)cc2)C1 (stereo not given) | 9 µM |  |  | 
0.005 µM | 0.069 µM | > 100 µM | > 100 µM |  | > 100 µM |  | 0.002 µM | > 100 µM | 65 µM |  |  |  |  | O=C(O)CCC1(c2ccccc2)CCCN(C(=O)Nc2ccc(Cl)cc2)C1 (stereo in doubt) [listing 1 of 2 here] |  | > 10 µM |  | 
0.001 µM | 0.005 µM | > 100 µM | > 10 µM |  | < 10 µM | 1.7 µM | < 0.001 µM | > 10 µM |  | 13% | 43 mL/min/kg | 12 L/kg | 3.9 h | CC1(c2ccccc2)CCCN(C(=O)Nc2ccc(Cl)cc2)C1 (stereo not given) | 12 µM | > 10 µM |  | 
0.012 µM | 0.119 µM | > 100 µM | > 10 µM | < 10 µM | < 10 µM | 0.1 µM | 0.0013 µM |  |  | 52% | 59 mL/min/kg | 1.4 L/kg | 0.66 h | CN(C)CCC1(c2ccccc2)CCCN(C(=O)Nc2ccc(Cl)cc2)C1 (stereo not given) | 0.3 µM | > 10 µM |  | 
< 0.001 µM | 0.003 µM |  | > 10 µM | < 10 µM | < 10 µM | 2 µM |  |  |  |  |  |  |  | CC1(c2ccccc2)CCCN(C(=O)NCc2ccc(Cl)cc2Cl)C1 (stereo not given) | 20 µM | < 10 µM |  | 
0.005 µM | 0.059 µM | > 100 µM | > 10 µM |  | < 10 µM |  | < 0.001 µM | 10 µM |  | 0.17% | 124 mL/min/kg | 1.4 L/kg | 0.39 h | O=C(Nc1ccc(Cl)cc1)N1CCCC(CCc2nn[nH]n2)(c2ccccc2)C1 (stereo not given) | 3 µM | > 10 µM |  | 
 |  |  |  |  |  |  |  |  |  |  |  |  |  | O=C(O)CCC1(c2ccccc2)CCCN(C(=O)Nc2ccc(Cl)cc2)C1 (stereo in doubt) [listing 2 of 2 here] |  |  | inactive | inactive
 | 0.026 µM | > 100 µM | > 10 µM |  | > 10 µM |  | < 0.001 µM | > 10 µM |  | 13% | 116 mL/min/kg | 0.88 L/kg | 4.4 h | NC(=O)CCC1(c2ccccc2)CCCN(C(=O)Nc2ccc(Cl)cc2)C1 (stereo not given) | 7 µM |  |  | 
0.029 µM | 0.026 µM | > 100 µM | < 10 µM | < 10 µM | > 10 µM |  | 0.013 µM |  |  |  |  |  |  | CC1(c2ccccc2)CCCN(C(=O)NCCc2ccc3nc[nH]c3c2)C1 (stereo not given) | 13 µM |  |  | 
0.001 µM | 0.003 µM | 47 µM | < 10 µM |  | < 10 µM | 0.5 µM | < 0.001 µM | 10 µM |  |  |  |  |  | CC1(c2ccccc2)CCCN(C(=O)NCc2ccc(-c3ccccn3)cc2)C1 (stereo not given) | 4 µM | > 10 µM |  | 
0.0013 µM | 0.01 µM | > 100 µM | < 10 µM |  | < 10 µM | 5 µM | < 0.001 µM | > 10 µM |  |  |  |  |  | O=C(Nc1ccc(Cl)cc1)N1CCCC(CCCO)(c2ccccc2)C1 (stereo not given) | 6 µM | > 10 µM |  | 
 | 0.076 µM | > 100 µM | > 10 µM |  | > 10 µM | > 30 µM | 0.004 µM | > 10 µM |  | 84% | 4 mL/min/kg | 0.8 L/kg | 3.2 h | O=C(O)CCC1(c2ccccc2)CCCN(C(=O)Nc2ccc(Cl)cc2)C1 (stereo in doubt; 2b) | > 30 µM | > 10 µM |  | 

— ChEMBL document CHEMBL1154229 (Bioorg Med Chem Lett, 2009)
